From ChEMBL document CHEMBL1156362, “Antimalarial (+)-trans-hexahydrodibenzopyran derivatives from Machaerium multiflorum” (J Nat Prod, 2001)
Converted amounts (≈) assume the structure as drawn.

What was measured:
Staphylococcus aureus [1] = experiment: Antibacterial activity against Staphylococcus aureus ATCC 6535 after 48 hrs by microplate assay; assay type: functional, organism-based
How it was run: (§1)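 IC50 values were read from a modified 96-well microplate growth-inhibition assay against ATCC strains: C. neoformans 90113, S. aureus 6535 and methicillin-resistant S. aureus 33591. Positive controls were amphotericin B and tetracycline, and DMSO served as the negative control.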

Staphylococcus aureus [2] = experiment: Antibacterial activity against methicillin-resistant Staphylococcus aureus ATCC 33591 after 48 hrs by microplate assay; assay type: functional, organism-based; how it was run: as §1
Cryptococcus neoformans = experiment: […] activity against Cryptococcus neoformans ATCC 90113 after 48 hrs by microplate assay; assay type: functional, organism-based; how it was run: as §1
[3] = molecular target: Cannabinoid receptor 1 (Homo sapiens) (UniProt P21554); experiment: Displacement of [3H]CP-55940 from human recombinant CB1 receptor expressed in HEK293 cells at 1 uM; assay type: cell-based
Sequence of Cannabinoid receptor 1 (Homo sapiens) (P21554 whole entry): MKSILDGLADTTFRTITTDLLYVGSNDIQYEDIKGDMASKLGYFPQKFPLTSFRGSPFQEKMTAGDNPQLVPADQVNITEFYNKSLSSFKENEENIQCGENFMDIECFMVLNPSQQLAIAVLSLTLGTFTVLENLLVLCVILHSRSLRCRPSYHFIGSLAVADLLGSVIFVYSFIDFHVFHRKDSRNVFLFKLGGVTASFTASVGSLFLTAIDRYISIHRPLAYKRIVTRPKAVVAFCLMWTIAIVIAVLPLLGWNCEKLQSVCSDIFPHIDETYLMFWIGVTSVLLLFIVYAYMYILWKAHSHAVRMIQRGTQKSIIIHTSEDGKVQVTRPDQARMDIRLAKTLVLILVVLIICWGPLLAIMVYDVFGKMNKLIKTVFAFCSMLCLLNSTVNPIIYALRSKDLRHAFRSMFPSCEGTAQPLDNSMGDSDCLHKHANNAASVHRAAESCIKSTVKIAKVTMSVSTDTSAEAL
How it was run: (§2)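 Radioligand binding assay for the CB1 site, using human recombinant HEK-293 cells as the receptor source. Compounds were screened in a primary assay at 1 and 0.1 µM and expressed as % affinity. A response above 50% of maximum stimulation or inhibition counted as significant. WIN-55,212-2 was the reference, with DMSO as placebo.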

Plasmodium falciparum [4] = experiment: Antimalarial activity against chloroquine-sensitive Plasmodium falciparum D6 by LDH reporter assay; assay type: functional, organism-based
[5] = Selectivity index, ratio of IC50 for african green monkey (Cercopithecus aethiops) Vero cells to IC50 for chloroquine-sensitive Plasmodium falciparum D6; assay type: toxicity, cell-based; conditions: read-out: Ratio IC50
[6] = molecular target: Cannabinoid receptor 1 (Homo sapiens) (UniProt P21554); experiment: Displacement of [3H]CP-55940 from human recombinant CB1 receptor expressed in HEK293 cells at 0.1 uM; assay type: cell-based; how it was run: as §2
Plasmodium falciparum [7] = experiment: Antimalarial activity against chloroquine-resistant Plasmodium falciparum W2 by LDH reporter assay; assay type: functional, organism-based
[8] = Selectivity index, ratio of IC50 for african green monkey (Cercopithecus aethiops) Vero cells to IC50 for chloroquine-resistant Plasmodium falciparum W2; assay type: toxicity, cell-based; conditions: read-out: Ratio IC50
[9] = Staphylococcus aureus, ATCC 6535, 48 h, read-out: IC50
[10] = Staphylococcus aureus, ATCC 33591, 48 h, read-out: IC50
[11] = Cryptococcus neoformans, ATCC 90113, 48 h, read-out: IC50

Structure (SMILES) | IC50 (Staphylococcus aureus [1]; [9]) [µg/mL] | IC50 (Staphylococcus aureus [2]; [10]) [µg/mL] | IC50 (Staphylococcus aureus [1]) | IC50 (Cryptococcus neoformans; [11]) [µg/mL] | IC50 (Staphylococcus aureus [2]) | Activity [3] [%] | IC50 (Cryptococcus neoformans) | IC50 (Plasmodium falciparum [4]) [µg/mL] | selectivity ratio [5] | Activity [6] [%] | IC50 (Plasmodium falciparum [7]) [µg/mL] | selectivity ratio [8]
CN(C)[C@@H]1C(O)=C(C(N)=O)C(=O)[C@@]2(O)C(O)=C3C(=O)c4c(O)cccc4[C@@](C)(O)[C@H]3C[C@@H]12 [TETRACYCLINE] | 0.15 (≈ 0.338 µM) | 0.15 (≈ 0.338 µM) |  |  |  |  |  |  |  |  |  | 
C[C@@H]1[C@H](O)[C@@H](C)/C=C/C=C/C=C/C=C/C=C/C=C/C=C/[C@H](O[C@@H]2O[C@H](C)[C@@H](O)[C@H](N)[C@@H]2O)C[C@@H]2O[C@](O)(C[C@@H](O)C[C@@H](O)[C@H](O)CC[C@@H](O)C[C@@H](O)CC(=O)O[C@H]1C)C[C@H](O)[C@H]2C(=O)O [AMPHOTERICIN B] |  |  | Not Active | 0.375 (≈ 0.406 µM) | Not Active |  |  |  |  |  |  | 
C[C@H]1CC[C@H]2[C@H](C1)c1c(O)cc(-c3cc4ccccc4o3)cc1OC2(C)C [MACHAERIOL B] | 5 (≈ 13.8 µM) | 4.5 (≈ 12.4 µM) |  |  |  | -3 | Not Active | 0.72 (≈ 1.99 µM) | > 6.6 | 3 | 0.12 (≈ 0.331 µM) | > 40
C[C@H]1CC[C@H]2[C@H](C1)c1c(O)cc(/C=C/c3ccccc3)cc1OC2(C)C [MACHAERIOL A] | 15 (≈ 43 µM) | 10 (≈ 28.7 µM) |  | 50 (≈ 143 µM) |  | 7 |  | 1.5 (≈ 4.3 µM) | > 3.2 | 10 | 0.6 (≈ 1.72 µM) | > 7.9
C[C@@H]1CC[C@H]2[C@@H](C)C(=O)O[C@@H]3O[C@@]4(C)CC[C@@H]1[C@]32OO4 [ARTEMISININ] |  |  |  |  |  |  |  |  | > 952 |  |  | > 1080
